Results from ChEMBL document CHEMBL4513216, “Probing the Open Global Health Chemical Diversity Library for Multistage-Active Starting Points for Next-Generation Antimalarials” (ACS Infect Dis, 2020).

Assay: Toxicity liver stage against HepG2, at 10uM
Type: cell-based
Parameters: test concentration 10 uM, cell line HepG2-A16-CD81EGFP
Details: human, HepG2-A16-CD81EGFP cells; read-out: INHIBITION
Method in brief: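 Uninfected HepG2-A16-CD81EGFP cells, 3 × 10^3 per well, 1536-well, plated on prespotted compound at 10 μM final, parasite-free screening media added to match infected plates; puromycin 10 μM positive, DMSO 0.5% negative; run in parallel with 48 h PbLuc assay at 37 °C, 5% CO2; viability by CellTiter-Glo luminescence, normalized to controls.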
Compound CCn1cnnc1CN(C)C(=O)C1CCC(=O)N(CC2CCCCC2)C1 (stereo not given) has a cytotoxicity at 10 µM of -1.33%. CC1=C[C@@H](CN2CCN(C)CC2)[C@H](C(C)C)C[C@H]1Cc1nnc(C)o1 showed a cytotoxicity at 10 µM of -0.39%. Compound CCS(=O)(=O)N1CCC(c2nnc(C3CC3)o2)CC1 has a cytotoxicity at 10 µM of -10.7%. Work on Cc1cnc(N2C[C@@H]3[C@@H](C2)OCC(=O)N3C)nc1 yielded a cytotoxicity at 10 µM of -3.4%. For CCOc1cccc(CNc2ccccc2C(=O)OC)c1O, the cytotoxicity at 10 µM was 6.69%. CNC(=O)C1(C)CN(S(=O)(=O)c2cccc(OC)c2)CCO1 (stereo not given) gave a cytotoxicity at 10 µM of -1.43%. Compound CC(=O)N1CCCN(C(=O)NC(C)c2ccc(C)o2)CC1 (stereo not given) has a cytotoxicity at 10 µM of 2.72%. In the case of Cc1csc(C(C)(C)NCC(=O)N(C)Cc2ccc(C)o2)n1, the cytotoxicity at 10 µM is reported as -1.12%. For CCc1nnc(C(C)N2CCC(NC(=O)C3CCCCC3)CC2)o1 (stereo not given), the cytotoxicity at 10 µM was -8.35%. Cc1nc(CN(C)S(=O)(=O)c2ccccc2C(F)(F)F)no1 gave a cytotoxicity at 10 µM of -3.03%. With CCc1nnsc1C(=O)NCC1CN(CC(C)C)CCO1 (stereo not given) the cytotoxicity at 10 µM was 0.537%. Work on CCC(=O)NCC(=O)Nc1ncc(I)cc1C yielded a cytotoxicity at 10 µM of 5.4%. Compound O=C(NCc1ccccc1CN1CCCC1=O)Nc1nccs1 has a cytotoxicity at 10 µM of 9.66%. COCCn1cc(NC(=O)NCC(C)N2CCOCC2)cn1 (stereo not given) gave a cytotoxicity at 10 µM of 1.18%. Compound Cc1noc(C)c1CN(C)C(=O)c1ccc2c(c1O)OC(C)(C)C2 has a cytotoxicity at 10 µM of -2.92%. CCOCCCC(=O)NS(=O)(=O)c1ccc(C)s1 gave a cytotoxicity at 10 µM of 10%. In the case of COc1ccc(NC(=O)N2CCCCC2c2ncc[nH]2)cc1 (stereo not given), the cytotoxicity at 10 µM is reported as 10.4%. In the case of Cc1ccc(OCCNC(=O)C2CCOCC2)c(C)c1, the cytotoxicity at 10 µM is reported as 16.4%. For COCc1cnc2n1CCN(C(=O)c1cnc3ccccc3c1)C2C (stereo not given), the cytotoxicity at 10 µM was -110%. CN1CCC2(CC1)OC(C(=O)NCc1cccnc1)Cn1ccnc12 (stereo not given) gave a cytotoxicity at 10 µM of -87.3%. In the case of Cn1ccnc1CN1CCc2ncnc(N3CCCC(C#N)C3)c2CC1 (stereo not given), the cytotoxicity at 10 µM is reported as -5.1%. Cc1cc2nc(C(C)C)cc(N3CCC(O)CC3)n2n1 showed a cytotoxicity at 10 µM of -8.63%. For O=C(CCN1CCCCO1)NC1CCCN(CC2CCCCC2)C1 (stereo not given), the cytotoxicity at 10 µM was 4.21%. Cc1cccnc1CCNC(=O)[C@@]12CNC[C@@H]1CN(S(C)(=O)=O)C2 showed a cytotoxicity at 10 µM of -0.973%. COc1ccc(CN2CCC3(CCCNC3)C2)cc1Cn1cccn1 (stereo not given) gave a cytotoxicity at 10 µM of -10.1%. CCC(CO)N(Cc1ccccn1)C(=O)c1ncccc1C (stereo not given) gave a cytotoxicity at 10 µM of 3.42%. In the case of CCC(C(=O)NCc1ccncc1)N(c1ccc(F)cc1)S(C)(=O)=O (stereo not given), the cytotoxicity at 10 µM is reported as -5.48%. CSc1nccc(N2CCN(C)C3(CCC(=O)N(CC4CC4)CC3)C2)n1 (stereo not given) showed a cytotoxicity at 10 µM of 5.6%. Compound Cc1nc(CNC(=O)NCC(O)c2ccccc2)cs1 (stereo not given) has a cytotoxicity at 10 µM of 0.682%. Cc1nc(CN2CCCC(NCc3ccc(C(N)=O)cc3)C2)no1 (stereo not given) gave a cytotoxicity at 10 µM of -9.47%. CN(C)c1ncccc1CNS(=O)(=O)c1ccc(F)c(F)c1 gave a cytotoxicity at 10 µM of -7.18%. Cc1nc(CN2CCC(N3CCN(C)C3=O)CC2)no1 showed a cytotoxicity at 10 µM of -22%. Compound Cc1ccc(S(=O)(=O)NC(=O)COc2cccc(C(N)=O)c2)s1 has a cytotoxicity at 10 µM of -12.7%. Work on N#Cc1ccc(OCCN2CCn3c(nnc3C3CC3)C2)cc1 yielded a cytotoxicity at 10 µM of -3.75%. Work on OC(CNCCn1cccn1)c1cccc(Br)c1 (stereo not given) yielded a cytotoxicity at 10 µM of -5.98%. Compound Cc1cnn(CC2CN(CC(=O)Nc3ccncc3)CCO2)c1 (stereo not given) has a cytotoxicity at 10 µM of -3.75%. For COc1c(C2CCCN2Cc2nc(C)c(C)o2)c(C)nn1C (stereo not given), the cytotoxicity at 10 µM was -2%. Work on CC(C)(C)c1nc(CN(Cc2cccs2)CC2CCCO2)no1 (stereo not given) yielded a cytotoxicity at 10 µM of -10%. CC(C)N1CCN(C(=O)Cc2csc(-c3ccco3)n2)CC1 gave a cytotoxicity at 10 µM of -2.93%. Compound CN(C)CC(=O)N1CCN(C(=O)c2cccc3[nH]ncc23)CC1 has a cytotoxicity at 10 µM of -11.6%. Compound O=C(NCc1ccco1)[C@@H]1CCO[C@@H]2CCN(C3CCOCC3)C[C@H]21 has a cytotoxicity at 10 µM of -74.9%. Work on Fc1ccc(CN2C[C@@H]3OCCN(CCN4CCCC4)[C@@H]3C2)cc1 yielded a cytotoxicity at 10 µM of -3.58%. In the case of Cc1nc(CN2C[C@@H]3CN(C(=O)NC(C)C)C[C@@H]3C2=O)cs1, the cytotoxicity at 10 µM is reported as -76.2%. Work on O=C(C1CCOC1)N1CCN(CCn2cccn2)c2ncccc2C1 (stereo not given) yielded a cytotoxicity at 10 µM of -104%. Work on CC(C)(C)c1cc(CN2C[C@@H]3CC[C@H]2CN(Cc2cscn2)C3)n[nH]1 yielded a cytotoxicity at 10 µM of 5.13%.
